Calls of active or inactive are those of the source.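 Rule for the calls: active = a fitted dose response curve plus choline uptake above 120% of control at 33.3 µM; inactive = the rest.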

These results are taken from PubChem BioAssay AID651748 (Johns Hopkins Ion Channel Center, 2012).

Sequence of High affinity choline transporter 1 (Homo sapiens) (Q9GZV3 whole entry, looked up): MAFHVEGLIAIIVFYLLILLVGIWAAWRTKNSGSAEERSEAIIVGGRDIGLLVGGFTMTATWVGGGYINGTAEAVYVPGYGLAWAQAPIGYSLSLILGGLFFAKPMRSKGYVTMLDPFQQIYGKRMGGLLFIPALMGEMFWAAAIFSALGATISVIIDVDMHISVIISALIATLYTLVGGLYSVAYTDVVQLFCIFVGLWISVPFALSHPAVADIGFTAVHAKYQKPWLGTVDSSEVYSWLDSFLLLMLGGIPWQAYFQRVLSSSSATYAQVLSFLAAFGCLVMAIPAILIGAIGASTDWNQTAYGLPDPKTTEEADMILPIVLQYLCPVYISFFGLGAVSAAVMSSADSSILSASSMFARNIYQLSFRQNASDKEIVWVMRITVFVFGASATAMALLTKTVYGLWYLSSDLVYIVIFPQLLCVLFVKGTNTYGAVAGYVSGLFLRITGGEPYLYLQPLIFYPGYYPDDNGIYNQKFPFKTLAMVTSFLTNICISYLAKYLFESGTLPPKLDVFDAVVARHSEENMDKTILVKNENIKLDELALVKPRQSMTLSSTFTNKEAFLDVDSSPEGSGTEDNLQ

In this assay the target is High affinity choline transporter 1 (Homo sapiens) (UniProt Q9GZV3). The assay can be described thus: CHT activators enhancing choline uptake, dose response, orthogonal assay for CHT activator project, cell-based, 3H-choline uptake, radioactive, HEK293 CHT LV-AA (AID 651748). As to conditions: HEK293 hCHT LV-AA cells; series mostly up to 33.3 µM. Summed up:
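material = HEK293 cells expressing human CHT trafficking mutant LV-AA | buffer or medium = HBSS with 20 mM HEPES, pH 7.4 | reagent = 50 nM choline, 10% 3H-labelled | timing = 15 min compound pre-incubation then 15 min choline uptake, both 37 °C | technique = tritium scintillation counting | controls = buffer 100%, HC-3 0%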
On to `O=C(c1cccc(C(F)(F)F)c1)C1CCCN(Cc2cccn2-c2ncccn2)C1` (centres undefined), for which the outcome was inactive. Then `CCOc1ccc(NCc2nc3ccccc3n2CCOc2ccccc2)cc1`, with “inactive”; and `c1ccc(NCc2nc3ccccc3n2CCOc2ccccc2)cc1`, with “inactive”; and `Clc1ccc(NCc2nc3ccccc3n2CCOc2ccccc2)cc1`, with “inactive”. The value for `O=C1N(Cc2cccc(Cl)c2)C[C@@H]2C[C@@H](c3cccn3-c3ccccn3)N3CCC[C@@]123` was “inactive”; that for `Cc1ccc(NCc2nc3ccccc3n2CCOc2ccccc2)cc1` was “inactive”; that for `Cc1cccc(NCc2nc3ccccc3n2CCOc2ccccc2)c1` was “inactive”. `Fc1ccc(NCc2nc3ccccc3n2CCOc2ccccc2)cc1`: the result was inactive. `Brc1ccc(NCc2nc3ccccc3n2CCOc2ccccc2)cc1`: the result was inactive. As for `COc1ccc(NCc2nc3ccccc3n2CCOc2ccccc2Cl)cc1`, the result was inactive. Consider `Cc1ccccc1NCc1nc2ccccc2n1CCOc1ccccc1`, for which the outcome was inactive. For `COc1ccccc1NCc1nc2ccccc2n1CCOc1ccccc1`, the result was inactive. Regarding `COc1ccc(NCc2nc3ccccc3n2CCOc2ccccc2)cc1`, the outcome was inactive. Turning to `CC(C)CN1CCN(Cc2cccn2-c2ccc(Cl)cn2)CC1CCO` (centres undefined), the outcome was inactive.
